Paper PMC3268354 (Bioorganic & Medicinal Chemistry Letters, 2012)

Key:
[1] = test system: cPLA2α-mediated AA release in human monocytes; experiment: cPLA2α-mediated AA release in Ca2+-ionophore A23187-stimulated human monocytes; assay type: cell-based; conditions: human monocytes stimulated with A23187
Method in brief: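 Human monocytes were stimulated with Ca2+-ionophore A23187 in the presence of test compound, and arachidonic acid release was measured. Inhibition is expressed as IC50. A reference cPLA2α inhibitor was run as an assay control.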

[2] = test system: cPLA2α; experiment: reported cPLA2α inhibition of training and test set compounds; assay type: biochemical; conditions: assigned from reported activity of training set compounds

In the case of “N-{(2S,4R)-4-(biphenyl-2-ylmethyl-isobutyl-amino)-1-[2-(2,4-difluorobenzoyl)-benzoyl]-pyrrolidin-2-ylmethyl}-3-[4-(2,4-dioxothiazolidin-5-ylidenemethyl)-phenyl]acrylamide [Compound 43]”, the “inhibition of AA release” value [1] was “inhibited AA release as expected”.
`O=C(COc1ccc(C(=O)O)cc1)COc1ccc(C(=O)NCCCCc2ccccc2)cc1` [Compound 16] was tested, and the “Class (activity class assigned for HipHop refine model)” value (“Class” for short) [2] was “Inactive”.
In the case of `O=C(COc1ccc(SCCCCCc2ccccc2)cc1)COc1ccc(C(=O)O)cc1` [Compound 6], the “Class” value [2] was “Highly active”.
`Cn1ccnc1SCCCCOc1ccc(OCC(=O)COc2ccc(C(=O)O)cc2)cc1` [Compound 18] was tested, and the “Class” value [2] was “Inactive”.
For `O=C(COc1ccc(SCCCCSc2nccs2)cc1)COc1ccc(C(=O)O)cc1` [Compound 14], the “Class” value [2] was “Active”.
With `CCCCCCCCCCCCCCC(=O)C(=O)NCCCC(=O)O` [Compound 1] the “Class” value [2] was “Active”.
In the case of `CN(CCc1ccccc1)C(=O)CSc1ccc(OCC(=O)COc2ccc(C(=O)O)cc2)cc1` [Compound 17], the “Class” value [2] was “Inactive”.
In the case of `CCCCCCCCCCOc1ccc(OCC(=O)COc2ccc(C(=O)O)cc2)cc1` [Compound 7], the “Class” value [2] was “Highly active”.
